Data on 24 compounds can be found in ChEMBL document CHEMBL3853349, “Diversity-Oriented Synthesis as a Strategy for Fragment Evolution against GSK3β” (ACS Med Chem Lett, 2016).

Assay [1] deals with T1, Glycogen synthase kinase-3 beta (Homo sapiens, UniProt P49841). The assay can be described thus: Binding affinity to GSK-3 beta (unknown origin) assessed as assessed as thermal shift at 2.5 mM by differential scanning fluorimetry. The essentials:
(§1)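 Differential scanning fluorimetry on GSK3β, reported as thermal stabilization ΔT in °C. Compounds were tested at 2.5 mM by default; the growth-vector analogue set was run at 1.25 mM for ranking.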
A general note: In DSF a fluorescence change marks the thermal transition of the protein.
Target sequence in this assay (P49841 whole entry, looked up): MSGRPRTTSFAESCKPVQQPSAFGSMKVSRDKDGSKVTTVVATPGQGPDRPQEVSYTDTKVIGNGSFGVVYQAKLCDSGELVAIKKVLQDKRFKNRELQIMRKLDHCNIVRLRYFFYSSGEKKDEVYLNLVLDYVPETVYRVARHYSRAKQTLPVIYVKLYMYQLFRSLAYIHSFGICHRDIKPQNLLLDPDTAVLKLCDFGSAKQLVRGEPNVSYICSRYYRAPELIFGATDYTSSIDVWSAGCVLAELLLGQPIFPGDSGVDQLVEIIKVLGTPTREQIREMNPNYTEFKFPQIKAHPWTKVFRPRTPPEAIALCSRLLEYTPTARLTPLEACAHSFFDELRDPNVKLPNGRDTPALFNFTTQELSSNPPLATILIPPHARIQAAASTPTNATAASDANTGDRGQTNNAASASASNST

For assay [2], the target named is T1, Glycogen synthase kinase-3 beta. The assay can be described thus: Inhibition of recombinant full-length N-terminal GST tagged human GSK-3 beta expressed in baculovirus infected Sf9 insect cells at 1 mM using GSM as substrate after 5 mins by ADP-Glo luminescence assay. The procedure, abridged: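 Single-point ADP-Glo biochemical inhibition of GSK3β with compound at 1 mM, used to rank analogues alongside DSF.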
In general terms: In ADP-Glo the light output rises with the ADP produced.
Target sequence in this assay (P49841 whole entry, looked up): as above

For assay [3] the target is unchanged. The assay can be described thus: Binding affinity to GSK-3 beta (unknown origin) assessed as thermal shift at 1.25 mM by differential scanning fluorimetry. The procedure, abridged: as §1
Target sequence in this assay (P49841 whole entry, looked up): as above
Assay [4] shares this target. The assay can be described thus: Inhibition of recombinant full-length N-terminal GST tagged human GSK-3 beta expressed in baculovirus infected Sf9 insect cells using GSM as substrate after 5 mins by ADP-Glo luminescence assay.
Target sequence in this assay (P49841 whole entry): as the sequence (P49841 whole entry, looked up) above
Assay [5] shares this target. The assay can be described thus: Binding affinity to GSK-3 beta (unknown origin) by WaterLOGSY NMR analysis.
Target sequence in this assay (P49841 whole entry, looked up): as above
Assay [6] has the same target. The assay can be described thus: Binding affinity to GSK-3 beta (unknown origin) after 30 mins by isothermal titration calorimetry. (In ITC the heat of successive injections is recorded.)
Target sequence in this assay (P49841 whole entry): as the sequence (P49841 whole entry, looked up) above
For assay [7] the target is unchanged. The assay can be described thus: Binding affinity to GSK-3 beta (unknown origin) by STD NMR analysis.
Target sequence in this assay (P49841 whole entry, looked up): as above
For assay [8], the species on record is Homo sapiens. The assay can be described thus: Selectivity ratio of IC50 for CDK5 (unknown origin) to IC50 for GSK-3 beta (unknown origin).

pIC50, pKd: −log10 of the molar value. Active and inactive are the calls of the source. The rule behind the calls is not given here.

Turning to `C[C@H]1Nc2ccncc2NC1=O`, in assay [1], the deltaT was 1.6 °C. The inhibition – broadly, the relative decrease from the control value, in per cent – in assay [2] was determined as 61%.

`C[C@@H]1Nc2ccccc2NC1=O`: the deltaT in assay [1] was determined as 0 °C. Further, the inhibition in assay [2] turned out to be 9%.

With `O=C1Nc2ncccc2N[C@H]1Cc1ccccc1`, the deltaT in assay [3] was determined as 0 °C. The inhibition in assay [2] turned out to be 55%.

Take `O=C1Nc2ncccc2N2C[C@H](O)C[C@@H]12`: the deltaT in assay [1] worked out at 0.8 °C.

For `C[C@@H]1Nc2cnccc2NC1=O`, the deltaT in assay [1] was determined as 0.5 °C. The inhibition in assay [2] was found to be 29%.

As to `C[C@H]1Nc2cnccc2NC1=O`, the deltaT in assay [1] was 0.5 °C. Besides, the inhibition in assay [2] was determined as 25%.

As for `C[C@@H]1Nc2ccncc2NC1=O`, the deltaT in assay [1] amounted to 1.4 °C. Also, the inhibition in assay [2] came to 69%.

Take `O=C1Nc2ncccc2N[C@@H]1Cc1ccc(O)cc1`: the deltaT in assay [3] was found to be 2.9 °C. In assay [2], the inhibition was 88%.

Turning to `C[C@@H]1Nc2cccnc2NC1=O`, the deltaT in assay [1] stood at 0.5 °C; in assay [3] it was 0 °C. Besides, in assay [2], the inhibition was 19%.

`O=C1Nc2ncccc2N[C@@H]1Cc1ccccc1`: the deltaT in assay [3] was 1.6 °C. Besides, the inhibition in assay [2] was found to be 63%.

Take `C[C@H]1Nc2cccnc2N(C)C1=O`: the deltaT in assay [1] stood at 0 °C. In addition, the inhibition in assay [2] is 19%.

As for `CC(C)[C@H]1Nc2cccnc2NC1=O`, the deltaT in assay [1] came out at 2.3 °C; in assay [3] it was 1.6 °C. Also, the inhibition in assay [2] turned out to be 57%.

Turning to `O=C1Nc2ncccc2N[C@H]1Cc1c[nH]c2ccccc12`, the deltaT in assay [3] turned out to be 1.7 °C. Besides, the inhibition in assay [2] came out at 76%. In addition, in assay [4], the pIC50 (commonly −log10 of the IC50, conventionally taken in molar units) is 3.49.

For the compound `C[C@@H]1CNc2ncccc2N1`, the deltaT in assay [1] is 0 °C. Also, the inhibition in assay [2] came out at 17%.

Consider `O=C1Nc2ncccc2N[C@H]1CO`, for which the deltaT in assay [1] is 0.5 °C.

`CC(C)[C@@H]1Nc2cccnc2NC1=O`: in assay [3], the deltaT was 0 °C. Further, the inhibition in assay [2] amounted to 25%.

For the compound `CC1(C)Nc2cccnc2NC1=O`, the deltaT in assay [1] is 0.7 °C. Further, the inhibition in assay [2] amounted to 26%.

On to `C[C@H]1Nc2ccccc2NC1=O`, for which the deltaT in assay [1] came out at 0 °C. Also, the inhibition in assay [2] was determined as 12%.

With `C[C@H]1Nc2ncccc2NC1=O`, the deltaT in assay [1] amounted to 1.4 °C. In addition, the inhibition in assay [2] was 66%.

On to `O=C1Nc2ncccc2N[C@H]1Cc1ccc(O)cc1`, for which the deltaT in assay [3] worked out at 2.1 °C. Besides, in assay [2], the inhibition was determined as 78%.

With `C[C@H]1Nc2cccnc2NC1=O`, the deltaT in assay [1] worked out at 1.7 °C; in assay [3] it was 1 °C. Further, the inhibition in assay [2] was 46%. Also, the outcome in assay [5] and in assay [7] was Active. Further, the pKd (in general, the negative decadic logarithm of the Kd, by convention in mol/L) in assay [6] was 3.22.

`C[C@@H]1Nc2ncccc2NC1=O`: the deltaT in assay [1] was 1 °C. Further, the inhibition in assay [2] worked out at 63%.

As to `Cc1nc2cccnc2[nH]c1=O`, the deltaT in assay [3] came out at 0.5 °C. Further, the inhibition in assay [2] was 35%.

For the compound `O=C1Nc2ncccc2N[C@@H]1Cc1c[nH]c2ccccc12`, the deltaT in assay [3] is 4.5 °C. Further, the inhibition in assay [2] worked out at 94%. Also, in assay [6], the pKd is 5.05. For the same compound, the pIC50 in assay [4] was 4.74. Moreover, the Ratio IC50 in assay [8] is 50.
